We go through two compounds from ChEMBL document CHEMBL4321880 (J Med Chem, 2020).

Usually inhibition stands for how much of the control response was suppressed.

One data set addresses CYP3A5 (Homo sapiens, UniProt P20815). Briefly: Inhibition of human recombinant CYP3A5 expressed in supersomes assessed as decrease in formation of D-luciferin at 1.89 uM using luciferin-IPA as substrate incubated for 10 mins in presence of NADPH by P450-Glo luminescence assay relative to control. To be noted: probe luciferin-IPA.
Data set [1] concerns ASPC1. Put plainly: Increase in CYP3A4 expression in CRISPR/Cas9-mediated CYP3A5 knock-out and doxycycline-induced CYP3A4 overexpressing human AsPC1 cells at 1 uM after 24 hrs by Western blot analysis. In kind it is ADME, cell-based. To be noted: aspc1, 24 h. The method in brief:
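Overexpression was induced with 100 ng/mL doxycycline. […] Blots were probed with anti-CYP3A4 K03 (also detects CYP3A5) and β-actin, with infrared dye secondaries. Bands were normalized to actin across triplicate gels, with DMSO set as 1.0.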
(In general: In western blotting, separated proteins are transferred to a membrane and probed.)

Data set [2] deals with ASPC1. Put plainly: Cytotoxicity against wild type human AsPC1 cells assessed as cell growth. The class given is cell-based. The method in brief: (§1)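 Cells seeded at 10,000/well. Dox-inducible lines were induced with 100 ng/mL doxycycline, then treated 24 h later with compound at 16 two-fold dilutions (0.0003–10 μM) plus 5 μM midazolam, in 0.66% DMSO final, for 24 h. Phase-contrast confluence imaging followed. Values were normalized to six 0.66% DMSO replicates and fitted with a three-parameter log(inhibitor) vs response curve.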

Data set [3] has as its system ASPC1. Put plainly: Cytotoxicity against lentiviral pLVX-TRE3G-ZsGreen1-CYP3A5 transduced wild type human AsPC1 cells overexpressing CYP3A5 assessed as cell growth. In kind it is ADME, cell-based. The method in brief:
as §1

The test system of data set [4] is ASPC1. Put plainly: Cytotoxicity against doxycycline-induced CYP3A5 overexpressing wild type human AsPC1 cells assessed as cell growth. The class given is ADME, cell-based. The method in brief: as §1
The subject of data set [5] is ASPC1. Briefly: Cytotoxicity against CRISPR/Cas9-mediated CYP3A5 knock-out and lentiviral pLVX-TRE3G-ZsGreen1-CYP3A4 transduced human AsPC1 cells overexpressing CYP3A4 assessed as cell growth. The class given is ADME, cell-based. The method in brief:
as §1

Data set [6] has as its system ASPC1. Put plainly: Cytotoxicity against CRISPR/Cas9-mediated CYP3A5 knock-out human AsPC1 cells assessed as cell growth. In kind it is ADME, cell-based. A digest of the protocol:
as §1

Data set [7] relates to ASPC1. Briefly: Cytotoxicity against CRISPR/Cas9-mediated CYP3A5 knock-out and doxycycline-induced CYP3A4 overexpressing human AsPC1 cells assessed as cell growth. In kind it is ADME, cell-based. The method in brief: as §1
For data set [8], the system named is ASPC1. Briefly: Cytotoxicity against CRISPR/Cas9-mediated CYP3A5 knock-out and lentiviral pLVX-TRE3G-ZsGreen1-CYP3A5 transduced human AsPC1 cells overexpressing CYP3A5 assessed as cell growth. In kind it is ADME, cell-based. The method in brief:
as §1

For data set [9], the system named is ASPC1. Put plainly: Cytotoxicity against CRISPR/Cas9-mediated CYP3A5 knock-out and doxycycline-induced CYP3A5 overexpressing human AsPC1 cells assessed as cell growth. In kind it is ADME, cell-based. A digest of the protocol:
as §1

The target in data set [10] is T1, Cytochrome P450 3A5 (Homo sapiens, UniProt P20815). Put plainly: Binding affinity to heme in His-tagged CYP3A5 (unknown origin) expressed in Escherichia coli DH5alpha assessed as formation of five-coordinate ferric heme iron by measuring type 1 Soret shift from 417 nm (low spin) to 395 nm (high spin) by UV-vis spectrophotometric titration analysis. The method in brief: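 Purified recombinant His-tagged CYP3A5 titrated with successive ligand additions until heme absorbance stopped changing. The ligand-free spectrum was subtracted to give difference spectra. Peak-minus-trough values were plotted against ligand concentration and fitted to a binding equation for Kd. Wavelength pairs: ΔA 386–418 nm for the type I shift; ΔA 432–410 nm for the type II shift.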
T1 sequence (P20815 whole entry): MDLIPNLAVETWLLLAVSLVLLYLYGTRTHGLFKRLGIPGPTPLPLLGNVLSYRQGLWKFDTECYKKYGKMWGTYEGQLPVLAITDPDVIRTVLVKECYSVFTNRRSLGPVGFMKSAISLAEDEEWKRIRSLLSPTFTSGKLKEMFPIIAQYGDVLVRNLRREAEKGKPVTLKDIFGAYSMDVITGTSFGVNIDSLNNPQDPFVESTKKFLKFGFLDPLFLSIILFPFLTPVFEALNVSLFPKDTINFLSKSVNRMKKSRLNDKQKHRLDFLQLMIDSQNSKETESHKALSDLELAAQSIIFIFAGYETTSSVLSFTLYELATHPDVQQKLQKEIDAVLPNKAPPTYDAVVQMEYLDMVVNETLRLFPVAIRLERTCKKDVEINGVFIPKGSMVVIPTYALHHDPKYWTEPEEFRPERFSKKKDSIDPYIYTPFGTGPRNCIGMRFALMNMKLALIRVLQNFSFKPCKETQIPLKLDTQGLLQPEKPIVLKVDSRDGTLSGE

Data set [11] deals with T1, Cytochrome P450 3A5. Briefly: Binding affinity to His-tagged CYP3A5 (unknown origin) expressed in Escherichia coli DH5alpha assessed as five-coordinate HS ferric heme iron state formation with displacement of distal water ligand by EPR spectroscopy. A digest of the protocol:
(§2)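 Continuous-wave X-band EPR of purified recombinant enzyme, alone and in complex with ligand. Spectra were compared against the ligand-free form.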

For a further data set, the target named is Cytochrome P450 3A4 (Homo sapiens, UniProt P08684). Briefly: Binding affinity to His-tagged CYP3A4 (unknown origin) expressed in Escherichia coli DH5alpha assessed as induction of HS formation by EPR spectroscopy. The class given is ADME. The method in brief:
as §2

CYP3A5, sequence (P20815 whole entry): as above
Cytochrome P450 3A4, sequence (P08684 whole entry): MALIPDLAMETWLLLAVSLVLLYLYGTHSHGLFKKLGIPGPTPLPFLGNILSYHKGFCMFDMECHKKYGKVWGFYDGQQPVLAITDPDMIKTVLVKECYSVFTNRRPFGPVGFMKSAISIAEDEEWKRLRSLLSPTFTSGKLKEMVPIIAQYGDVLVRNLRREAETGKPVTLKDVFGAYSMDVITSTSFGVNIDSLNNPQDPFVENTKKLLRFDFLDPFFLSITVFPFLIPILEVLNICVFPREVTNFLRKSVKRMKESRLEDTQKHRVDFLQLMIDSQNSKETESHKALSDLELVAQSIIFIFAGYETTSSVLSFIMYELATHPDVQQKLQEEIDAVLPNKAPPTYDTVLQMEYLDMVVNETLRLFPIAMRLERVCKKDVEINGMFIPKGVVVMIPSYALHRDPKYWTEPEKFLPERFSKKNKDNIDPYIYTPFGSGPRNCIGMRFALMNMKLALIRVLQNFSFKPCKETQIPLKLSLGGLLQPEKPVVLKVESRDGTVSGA

As to `CC(=O)N1CCN(c2ccc(OCC3COC(Cn4ccnc4)(c4ccc(Cl)cc4Cl)O3)cc2)CC1` (stereo not drawn) [KETOCONAZOLE], at CYP3A5, the inhibition at 10 min, 1.89 µM worked out at 100%. In addition, the Activity result is “Active” with ASPC1 [1]; “Non-Toxic” in the data set on ASPC1 [2]; “Non-Toxic” with ASPC1 [3]; “Non-Toxic” with ASPC1 [4]; “Non-Toxic” in the data set on ASPC1 [5]; “Non-Toxic” with ASPC1 [6]. Moreover, the Activity result with ASPC1 [7], in the data set on ASPC1 [8] and in the data set on ASPC1 [9] was “Non-Toxic” throughout.
With `Cc1ncc2n1-c1ccc(Cl)cc1C(c1ccccc1F)=NC2` [MIDAZOLAM], the result at Cytochrome P450 3A5 [10], on Cytochrome P450 3A5 [11] and on Cytochrome P450 3A4 was Active.
